Measurements from ChEMBL document CHEMBL3822443, “Looking for new antiplasmodial quinazolines: DMAP-catalyzed synthesis of 4-benzyloxy- and 4-aryloxy-2-trichloromethylquinazolines and their in vitro evaluation toward Plasmodium falciparum” (Eur J Med Chem, 2016).

How the values were obtained:
[1] = Cytotoxicity against human HepG2 cells measured after 72 hrs by MTT assay; assay type: cell-based
In short: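 Cells seeded at 5.10³ per well in complete medium at 37 °C, humidified 6% CO₂, and left 24 h. Compound was added in DMSO (final under 0.5% v/v) over a range of concentrations for 72 h at 37 °C, in triplicate. Wells were checked under the microscope for precipitate. MTT (0.5 mg/mL in FCS-free medium) was added for 2 h, then A570 read with a 630 nm reference. Viability was taken as % of control, CC50 from dose–response, mean of three independent experiments.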

[2] = Selectivity index, ratio of CC50 for human HepG2 cells to IC50 for chloroquine/purimethamine/proguanil-resistant Plasmodium falciparum K1; assay type: functional
In short: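 SI = CC50/IC50 (K1). […] MTT at 0.5 mg/mL was added for 2 h, and absorbance read at 570 nm against 630 nm reference. Viability was taken as % of control, and CC50 is the mean of three independent experiments.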

[3] = Solubility of compound in RPMI1640 culture medium containing 25mM HEPES, 25 mM NaHCO3 and 10% A+ human serum; assay type: physicochemical
Plasmodium falciparum = assay: Antiplasmodial activity against chloroquine/purimethamine/proguanil-resistant Plasmodium falciparum K1 infected in human A+ erythrocytes assessed as reduction in parasitaemia measured after 72 hrs by SYBR Green I fluorescence-based assay; assay type: functional, organism-based; conditions: K1, 72 h

Structure (SMILES) | CC50 at 72 h [1] | Ratio CC50/IC50 [2] | solubility [3] | IC50 (Plasmodium falciparum)
COc1cccc(Oc2nc(C(Cl)(Cl)Cl)nc3ccccc23)c1 | 0.5 µM | 0.3 | soluble | –
Clc1ccc(Oc2nc(C(Cl)(Cl)Cl)nc3ccccc23)c(Cl)c1 | 22.1 µM | 18.4 | soluble | 1.2 µM
CC(=O)c1ccccc1Oc1nc(C(Cl)(Cl)Cl)nc2ccccc12 | 40 µM | 26.7 | soluble | 1.5 µM
Cc1cc(Oc2nc(C(Cl)(Cl)Cl)nc3ccccc23)ccc1Cl | 5.3 µM | 5.9 | soluble | 0.9 µM
COc1ccc(COc2nc(C(Cl)(Cl)Cl)nc3ccccc23)cc1OC | 118 µM | 30.6 | soluble | 3.9 µM
ClC(Cl)(Cl)c1nc(Oc2c(Br)cc(Br)c3cccnc23)c2ccccc2n1 | 4.9 µM | <0.5 | soluble | > 10 µM
Cc1ccc(COc2nc(C(Cl)(Cl)Cl)nc3ccccc23)cc1 | 50.9 µM | 12.7 | soluble | 4 µM
ClC(Cl)(Cl)c1nc(Oc2cccc(Br)c2)c2ccccc2n1 | 36.7 µM | 16 | soluble | 2.3 µM
ClC(Cl)(Cl)c1nc(OCc2cccc(OCc3ccccc3)c2)c2ccccc2n1 | 62.5 µM | 16.4 | soluble | 3.8 µM
ClC(Cl)(Cl)c1nc(Oc2ccccc2Br)c2ccccc2n1 | 26.2 µM | 13.8 | soluble | 1.9 µM
Clc1ccc(COc2nc(C(Cl)(Cl)Cl)nc3ccccc23)cc1 | 33.4 µM | 13.4 | soluble | 2.5 µM
Cc1occc(=O)c1Oc1nc(C(Cl)(Cl)Cl)nc2ccccc12 | 62.7 µM | <6.3 | soluble | > 10 µM
CC(=O)c1ccccc1Oc1nc(C)nc2ccccc12 | – | – | soluble | > 15 µM
N#Cc1ccc(Oc2nc(C(Cl)(Cl)Cl)nc3ccccc23)cc1 | > 8 µM | >5 | Insoluble | 1.6 µM
FC(F)(F)c1ccc(COc2nc(C(Cl)(Cl)Cl)nc3ccccc23)cc1 | 27.8 µM | 9.9 | soluble | 2.8 µM
O=[N+]([O-])c1ccc(COc2nc(C(Cl)(Cl)Cl)nc3ccccc23)cc1 | 34.9 µM | 19.4 | soluble | 1.8 µM
COc1ccc(COc2nc(C(Cl)(Cl)Cl)nc3ccccc23)cc1 | 90.3 µM | <9 | soluble | > 10 µM
O=c1cc(Oc2nc(C(Cl)(Cl)Cl)nc3ccccc23)c2ccccc2o1 | 59 µM | <5.9 | soluble | > 10 µM
ClC(Cl)(Cl)c1nc(Oc2ccc3ccccc3n2)c2ccccc2n1 | 30.3 µM | <3 | soluble | > 10 µM

Structure (SMILES) | CC50 at 72 h [1] | Ratio CC50/IC50 [2] | solubility [3] | IC50 (Plasmodium falciparum)
CC(C)c1ccc(COc2nc(C(Cl)(Cl)Cl)nc3ccccc23)cc1 | 33.3 µM | <3.3 | soluble | > 10 µM
O=Cc1ccccc1Oc1nc(C(Cl)(Cl)Cl)nc2ccccc12 | 75 µM | 7.5 | soluble | 10 µM
CC(=O)c1cccc(Oc2nc(C(Cl)(Cl)Cl)nc3ccccc23)c1 | 1 µM | 0.6 | soluble | 1.7 µM
O=[N+]([O-])c1cccc(COc2nc(C(Cl)(Cl)Cl)nc3ccccc23)c1 | 29.9 µM | 13.6 | soluble | 2.2 µM
C#CC(Oc1nc(C(Cl)(Cl)Cl)nc2ccccc12)c1ccccc1 (configuration not stated) | 24.6 µM | 10.2 | soluble | 2.4 µM
Fc1c(F)c(F)c(Oc2nc(C(Cl)(Cl)Cl)nc3ccccc23)c(F)c1F | 43.7 µM | 9.9 | soluble | 4.4 µM
ClC(Cl)(Cl)c1nc(OCc2ccccc2)c2ccccc2n1 | 43.8 µM | 21.9 | soluble | 2 µM
O=[N+]([O-])c1ccccc1COc1nc(C(Cl)(Cl)Cl)nc2ccccc12 | > 10 µM | >4.3 | Insoluble | 2.3 µM
CC(=O)c1ccc(Oc2nc(C(Cl)(Cl)Cl)nc3ccccc23)cc1 | 49.5 µM | 21.5 | soluble | 2.3 µM
O=[N+]([O-])c1ccc(/C=C/COc2nc(C(Cl)(Cl)Cl)nc3ccccc23)cc1 | 31.2 µM | 12 | soluble | 2.6 µM
O=[N+]([O-])c1cc2c(cc1COc1nc(C(Cl)(Cl)Cl)nc3ccccc13)OCO2 | 28.7 µM | 9.3 | soluble | 3.1 µM
ClC(Cl)(Cl)c1nc(Oc2ccc(Br)cc2)c2ccccc2n1 | 45 µM | 25 | soluble | 1.8 µM
CC(Oc1nc(C(Cl)(Cl)Cl)nc2ccccc12)c1ccc(Cl)cc1 (configuration not stated) | 25.1 µM | 7.2 | soluble | 3.5 µM
N#CC(Oc1nc(C(Cl)(Cl)Cl)nc2ccccc12)c1ccccc1 (configuration not stated) | 25.7 µM | 17.1 | soluble | 1.5 µM
CC(Oc1nc(C(Cl)(Cl)Cl)nc2ccccc12)c1ccccc1 (configuration not stated) | 39.9 µM | 12.1 | soluble | 3.3 µM
CC(Oc1nc(C(Cl)(Cl)Cl)nc2ccccc12)c1ccc(Cl)cc1Cl (configuration not stated) | 30.2 µM | 7.2 | soluble | 4.2 µM
COc1cc(C=O)cc([N+](=O)[O-])c1Oc1nc(C(Cl)(Cl)Cl)nc2ccccc12 | 57 µM | <5.7 | soluble | > 10 µM
C[C@H]1c2cccc(O)c2C(=O)C2=C(O)[C@]3(O)C(=O)C(C(N)=O)=C(O)[C@@H](N(C)C)[C@@H]3[C@@H](O)[C@@H]21.O [DOXYCYCLINE] | – | 3.3 | – | –
